Active and inactive are the calls of the source. The calls are words filed in the database; no cut-off is given here.
Key:
[1] = target: Mitogen-activated protein kinase 15 (Homo sapiens) (UniProt Q8TD08); test: Inhibition of recombinant human N-terminal His6-tagged ERK8 (2 to 544 residues) expressed in baculovirus infected Sf21 cells assessed as remaining activity at 10 uM using MBP as substrate incubated for 30 mins in presence of [gamma-33P]ATP by filter binding method relative to control
How it was run: (§1)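 Radiometric kinase panel run robotically at room temperature (21 °C) for 30 min, linear in time and enzyme. […] Activity is expressed as percent of control without compound, from triplicate determinations ± S.D.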

[2] = target: mTORC1 (Homo sapiens) (UniProt P42345+Q8N122+Q9BVC4); settings: HEK293, dose 30-1000 nM, time 30.0 min
[3] = target: Insulin receptor-related protein (Homo sapiens) (UniProt P14616); test: Inhibition of recombinant human N-terminal His6-tagged IRR (944 to 1236 residues) expressed in baculovirus infected Sf21 cells assessed as remaining activity at 10 uM using MBP as substrate incubated for 30 mins in presence of [gamma-33P]ATP by filter binding method relative to control
[4] = target: Serine/threonine-protein kinase N2 (Homo sapiens) (UniProt Q16513); test: Inhibition of recombinant N-terminal His6/FLAG-tagged human PRK2 (501 to 984 residues) expressed in baculovirus infected Sf21 cells assessed as remaining activity at 10 uM using S6 peptide as substrate incubated for 30 mins in presence of [gamma-33P]ATP by filter binding method relative to control
How it was run: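 Kinase panel run robotically at 21 °C for 30 min, linear in time and enzyme. […] Compound tested at 1 or 10 µM. Activity given as percentage of incubations without compound, mean of triplicates ± S.D.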

[5] = target: T1, mTORC2 (Homo sapiens) (UniProt P42345+Q6R327+Q9BVC4+Q9BPZ7); settings: HEK293, dose 30-1000 nM, time 30.0 min
[6] = target: Serine/threonine-protein kinase PAK 5 (Homo sapiens) (UniProt Q9P286); test: (§2) Inhibition of recombinant human N-terminal GST-tagged PAK5 (2 to 719 residues) expressed in Escherichia coli assessed as remaining activity at 1 uM using RRRLSFAEPG as substrate incubated for 30 mins in presence of [gamma-33P]ATP by filter binding method relative to control
How it was run: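 Panel assays were run for 30 min at 21 °C, within the linear range for time and enzyme. […] Results are percent activity remaining relative to compound-free control, averaged from triplicate ± S.D.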

[7] = target: Myosin light chain kinase (Homo sapiens) (UniProt Q32MK0); test: Inhibition of MLCK (unknown origin) assessed as remaining activity at 10 uM relative to control
How it was run: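 Profiling-centre panel assay performed robotically at 21 °C for 30 min, linear with time and enzyme. […] Values are percent of compound-free control activity, the mean of triplicates ± S.D.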

[8] = target: T1, mTORC2 (Homo sapiens); settings: HEK293, dose 30-1000 nM, time 30.0 min; remark: listed apart in the source
[9] = target: Ephrin type-A receptor 2 (Homo sapiens) (UniProt P29317); test: Inhibition of recombinant human N-terminal GST-tagged EPHA2 (591 to 976 residues) expressed in Escherichia coli assessed as remaining activity at 10 uM using Poly (Glu,Tyr) as substrate incubated for 30 mins in presence of [gamma-33P]ATP by filter binding method relative to control
How it was run: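 Run robotically for 30 min at 21 °C under linear conditions. Compound at 1 or 10 µM. Percentage activity remaining versus control without compound, triplicate mean ± S.D.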

[10] = test system: Ribosomal protein S6 kinase beta-1 (Homo sapiens), P23443 [T412E]; test: Inhibition of recombinant human His6-tagged S6K1 T412E mutant (1 to 421 residues) expressed in baculovirus infected Sf21 cells assessed as remaining activity at 1 uM using KKRNRTLTV as substrate incubated for 30 mins in presence of [gamma-33P]ATP by filter binding method relative to control
How it was run: (§3)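 Incubations ran robotically for 30 min at room temperature (21 °C) under linear conditions. Results are percent activity remaining versus controls without compound, as the mean of triplicates ± S.D.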

[11] = target: Insulin-like growth factor 1 receptor (Homo sapiens) (UniProt P08069); test: Inhibition of recombinant human N-terminal His6-tagged IGF1R (954 to 1367 residues) expressed in baculovirus infected Sf21 cells assessed as remaining activity at 1 uM using KKKSPGEYVNIEFG as substrate incubated for 30 mins in presence of [gamma-33P]ATP by filter binding method relative to control; how it was run: as §1
[12] = target: Inhibitor of nuclear factor kappa-B kinase subunit epsilon (Homo sapiens) (UniProt Q14164); test: Inhibition of recombinant human N-terminal GST-tagged IKKepsilon (1 to 716 residues) expressed in baculovirus infected Sf21 cells assessed as remaining activity at 10 uM using MBP as substrate incubated for 30 mins in presence of [gamma-33P]ATP by filter binding method relative to control
How it was run: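 Incubation was 30 min at room temperature (21 °C) under conditions linear with time and enzyme amount. Activity is reported as percent of control lacking compound, triplicate mean ± S.D.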

[13] = target: Tyrosine-protein kinase Lck (Homo sapiens) (UniProt P06239); test: Inhibition of recombinant human N-terminal His6-tagged LCK (2 to 509 residues) expressed in baculovirus infected Sf21 cells assessed as remaining activity at 10 uM using KVEKIGEGTYGVVYK as substrate incubated for 30 mins in presence of [gamma-33P]ATP by filter binding method relative to control
How it was run: (§4)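 Assays ran 30 min at 21 °C, robotically and in the linear range. Remaining activity is given relative to incubations lacking compound, as the average of triplicate determinations ± S.D.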

[14] = target: CDK2/Cyclin A2 (Homo sapiens) (UniProt P24941+P20248); test: as §2, with “CDK2” for “PAK5”, “298 residues)/N-terminal GST-tagged Cyclin A2 (171 to 432” for “719”, “10” for “1”, “YSPTSPSYSPTSPSYSPTSPKKK” for “RRRLSFAEPG”; how it was run: as §3
[15] = target: Homeodomain-interacting protein kinase 2 (Homo sapiens) (UniProt Q9H2X6); test: Inhibition of recombinant human N-terminal GST-tagged HIPK2 (165 to 564 residues) expressed in Escherichia coli assessed as remaining activity at 1 uM using MBP as substrate incubated for 30 mins in presence of [gamma-33P]ATP by filter binding method relative to control; how it was run: as §1
[16] = target: Serine/threonine-protein kinase BRSK2 (Homo sapiens) (UniProt Q8IWQ3); test: Inhibition of recombinant human N-terminal His6-tagged BRSK2 (2 to 674 residues) expressed in baculovirus infected Sf21 cells assessed as remaining activity at 10 uM using KKLNRTLSFAEPG as substrate incubated for 30 mins in presence of [gamma-33P]ATP by filter binding method relative to control; how it was run: as §4
[17] = target: T1, mTORC2 (Homo sapiens); settings: HEK293, dose 30-1000 nM, time 30.0 min; remark: listed apart in the source

Ephrin type-A receptor 2 (Homo sapiens), sequence (P29317 whole entry, the tested form may be a part): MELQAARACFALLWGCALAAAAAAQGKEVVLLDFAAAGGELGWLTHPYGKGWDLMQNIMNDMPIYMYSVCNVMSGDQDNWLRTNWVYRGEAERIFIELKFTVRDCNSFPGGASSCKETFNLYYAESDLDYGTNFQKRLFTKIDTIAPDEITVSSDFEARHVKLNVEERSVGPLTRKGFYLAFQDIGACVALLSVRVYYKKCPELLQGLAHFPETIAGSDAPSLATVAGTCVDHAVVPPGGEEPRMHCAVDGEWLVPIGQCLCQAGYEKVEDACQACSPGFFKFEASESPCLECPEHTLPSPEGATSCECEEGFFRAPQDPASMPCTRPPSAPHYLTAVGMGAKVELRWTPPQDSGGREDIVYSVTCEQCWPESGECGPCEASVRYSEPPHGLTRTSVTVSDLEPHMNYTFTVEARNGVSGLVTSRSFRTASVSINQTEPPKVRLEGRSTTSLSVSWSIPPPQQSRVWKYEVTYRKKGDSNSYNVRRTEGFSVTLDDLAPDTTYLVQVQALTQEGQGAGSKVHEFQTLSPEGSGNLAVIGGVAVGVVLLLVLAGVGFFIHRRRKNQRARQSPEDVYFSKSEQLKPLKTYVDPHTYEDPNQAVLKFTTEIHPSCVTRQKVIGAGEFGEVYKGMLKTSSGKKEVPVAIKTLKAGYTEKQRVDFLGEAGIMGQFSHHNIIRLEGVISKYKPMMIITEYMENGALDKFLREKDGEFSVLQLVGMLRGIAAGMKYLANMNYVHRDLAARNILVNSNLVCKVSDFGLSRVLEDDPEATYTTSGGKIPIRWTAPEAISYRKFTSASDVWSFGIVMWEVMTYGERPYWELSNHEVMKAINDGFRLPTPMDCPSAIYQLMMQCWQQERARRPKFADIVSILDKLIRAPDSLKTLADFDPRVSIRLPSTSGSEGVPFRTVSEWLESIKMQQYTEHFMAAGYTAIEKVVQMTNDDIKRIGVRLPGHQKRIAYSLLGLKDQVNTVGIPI
Tyrosine-protein kinase Lck (Homo sapiens), sequence (P06239 2-509 limits assumed): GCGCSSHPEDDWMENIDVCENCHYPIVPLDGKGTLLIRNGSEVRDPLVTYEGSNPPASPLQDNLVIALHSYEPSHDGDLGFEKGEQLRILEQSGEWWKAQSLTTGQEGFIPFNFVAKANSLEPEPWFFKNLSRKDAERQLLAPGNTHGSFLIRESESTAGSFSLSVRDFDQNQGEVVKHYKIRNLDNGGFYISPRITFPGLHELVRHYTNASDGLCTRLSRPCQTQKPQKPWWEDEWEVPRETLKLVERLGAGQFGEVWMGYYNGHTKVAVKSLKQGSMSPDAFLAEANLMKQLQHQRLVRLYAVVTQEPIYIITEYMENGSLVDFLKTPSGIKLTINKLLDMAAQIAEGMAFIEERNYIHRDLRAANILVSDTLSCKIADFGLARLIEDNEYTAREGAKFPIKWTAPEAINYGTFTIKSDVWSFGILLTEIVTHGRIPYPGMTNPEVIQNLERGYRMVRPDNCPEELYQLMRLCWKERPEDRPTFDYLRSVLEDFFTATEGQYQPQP
Inhibitor of nuclear factor kappa-B kinase subunit epsilon (Homo sapiens), sequence (Q14164 whole entry, the tested form may be a part): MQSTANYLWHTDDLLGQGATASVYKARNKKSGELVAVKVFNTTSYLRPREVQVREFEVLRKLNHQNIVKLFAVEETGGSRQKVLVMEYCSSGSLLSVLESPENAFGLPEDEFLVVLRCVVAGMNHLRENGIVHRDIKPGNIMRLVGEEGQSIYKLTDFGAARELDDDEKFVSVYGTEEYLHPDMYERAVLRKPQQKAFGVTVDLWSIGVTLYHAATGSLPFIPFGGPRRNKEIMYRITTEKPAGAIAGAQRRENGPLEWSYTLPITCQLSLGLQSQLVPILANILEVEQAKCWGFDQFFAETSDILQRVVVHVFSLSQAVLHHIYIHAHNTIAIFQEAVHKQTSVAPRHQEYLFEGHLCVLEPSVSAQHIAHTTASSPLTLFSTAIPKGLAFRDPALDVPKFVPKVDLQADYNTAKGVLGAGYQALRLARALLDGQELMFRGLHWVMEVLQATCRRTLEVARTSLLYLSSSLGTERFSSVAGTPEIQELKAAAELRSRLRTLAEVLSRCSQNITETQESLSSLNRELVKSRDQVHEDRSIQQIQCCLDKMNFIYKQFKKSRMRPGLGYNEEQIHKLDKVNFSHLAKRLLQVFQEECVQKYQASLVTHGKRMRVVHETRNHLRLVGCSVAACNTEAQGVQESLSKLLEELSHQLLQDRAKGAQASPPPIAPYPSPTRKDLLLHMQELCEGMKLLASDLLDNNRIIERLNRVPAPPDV
Serine/threonine-protein kinase PAK 5 (Homo sapiens), sequence (Q9P286 whole entry, looked up, the tested form may be a part): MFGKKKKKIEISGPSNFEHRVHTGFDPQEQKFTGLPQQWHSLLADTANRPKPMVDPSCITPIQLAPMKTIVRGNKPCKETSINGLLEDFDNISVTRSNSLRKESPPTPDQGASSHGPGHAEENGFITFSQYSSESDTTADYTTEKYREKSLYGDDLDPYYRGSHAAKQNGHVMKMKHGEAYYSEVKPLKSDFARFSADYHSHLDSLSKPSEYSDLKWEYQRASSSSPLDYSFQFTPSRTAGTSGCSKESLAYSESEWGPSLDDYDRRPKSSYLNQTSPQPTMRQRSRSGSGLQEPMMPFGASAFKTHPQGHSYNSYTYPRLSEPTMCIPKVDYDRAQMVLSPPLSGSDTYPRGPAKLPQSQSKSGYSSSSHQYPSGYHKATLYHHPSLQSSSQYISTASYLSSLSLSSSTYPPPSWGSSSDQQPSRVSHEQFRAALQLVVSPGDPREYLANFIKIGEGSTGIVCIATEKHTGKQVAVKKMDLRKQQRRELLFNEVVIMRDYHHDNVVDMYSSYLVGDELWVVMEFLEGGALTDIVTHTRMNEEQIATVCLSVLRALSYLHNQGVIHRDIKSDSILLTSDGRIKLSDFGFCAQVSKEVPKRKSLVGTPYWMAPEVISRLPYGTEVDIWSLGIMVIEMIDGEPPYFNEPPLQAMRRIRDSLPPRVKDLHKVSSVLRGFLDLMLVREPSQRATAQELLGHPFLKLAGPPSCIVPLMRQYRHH
Mitogen-activated protein kinase 15 (Homo sapiens), sequence (Q8TD08 whole entry, the tested form may be a part): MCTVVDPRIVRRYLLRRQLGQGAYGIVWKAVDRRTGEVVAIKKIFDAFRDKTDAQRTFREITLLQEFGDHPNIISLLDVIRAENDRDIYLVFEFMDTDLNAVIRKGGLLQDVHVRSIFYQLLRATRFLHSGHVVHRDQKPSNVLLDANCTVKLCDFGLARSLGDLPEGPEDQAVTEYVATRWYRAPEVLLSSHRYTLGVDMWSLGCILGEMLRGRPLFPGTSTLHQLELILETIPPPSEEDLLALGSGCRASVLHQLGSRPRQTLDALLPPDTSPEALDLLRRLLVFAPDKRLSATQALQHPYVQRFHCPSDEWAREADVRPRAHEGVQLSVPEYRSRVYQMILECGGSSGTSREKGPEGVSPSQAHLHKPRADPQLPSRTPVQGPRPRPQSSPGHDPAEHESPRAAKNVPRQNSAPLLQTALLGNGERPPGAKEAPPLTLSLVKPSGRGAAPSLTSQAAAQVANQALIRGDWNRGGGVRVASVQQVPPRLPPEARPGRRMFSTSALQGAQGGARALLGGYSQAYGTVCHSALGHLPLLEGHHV
Insulin-like growth factor 1 receptor (Homo sapiens), sequence (P08069 31-736 limits assumed): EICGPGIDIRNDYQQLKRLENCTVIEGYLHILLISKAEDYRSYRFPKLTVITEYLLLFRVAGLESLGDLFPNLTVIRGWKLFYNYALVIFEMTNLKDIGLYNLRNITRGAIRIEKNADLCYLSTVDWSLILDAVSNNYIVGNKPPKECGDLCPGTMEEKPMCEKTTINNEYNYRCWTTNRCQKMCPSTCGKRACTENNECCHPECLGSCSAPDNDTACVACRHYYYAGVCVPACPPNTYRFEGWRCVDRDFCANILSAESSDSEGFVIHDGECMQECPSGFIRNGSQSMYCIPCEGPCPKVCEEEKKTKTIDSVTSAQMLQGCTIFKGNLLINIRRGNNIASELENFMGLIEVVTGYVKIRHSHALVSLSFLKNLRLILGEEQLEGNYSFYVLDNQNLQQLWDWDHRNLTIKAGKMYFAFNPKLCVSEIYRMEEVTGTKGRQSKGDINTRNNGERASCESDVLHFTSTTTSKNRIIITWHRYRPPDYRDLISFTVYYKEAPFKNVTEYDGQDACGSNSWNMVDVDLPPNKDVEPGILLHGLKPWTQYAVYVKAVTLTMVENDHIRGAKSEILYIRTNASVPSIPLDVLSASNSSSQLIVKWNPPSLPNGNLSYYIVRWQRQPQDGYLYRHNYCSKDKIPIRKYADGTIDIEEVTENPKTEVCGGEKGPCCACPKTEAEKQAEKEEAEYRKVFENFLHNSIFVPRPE
Insulin-like growth factor 1 receptor (Homo sapiens), sequence (P08069 741-1367 limits assumed): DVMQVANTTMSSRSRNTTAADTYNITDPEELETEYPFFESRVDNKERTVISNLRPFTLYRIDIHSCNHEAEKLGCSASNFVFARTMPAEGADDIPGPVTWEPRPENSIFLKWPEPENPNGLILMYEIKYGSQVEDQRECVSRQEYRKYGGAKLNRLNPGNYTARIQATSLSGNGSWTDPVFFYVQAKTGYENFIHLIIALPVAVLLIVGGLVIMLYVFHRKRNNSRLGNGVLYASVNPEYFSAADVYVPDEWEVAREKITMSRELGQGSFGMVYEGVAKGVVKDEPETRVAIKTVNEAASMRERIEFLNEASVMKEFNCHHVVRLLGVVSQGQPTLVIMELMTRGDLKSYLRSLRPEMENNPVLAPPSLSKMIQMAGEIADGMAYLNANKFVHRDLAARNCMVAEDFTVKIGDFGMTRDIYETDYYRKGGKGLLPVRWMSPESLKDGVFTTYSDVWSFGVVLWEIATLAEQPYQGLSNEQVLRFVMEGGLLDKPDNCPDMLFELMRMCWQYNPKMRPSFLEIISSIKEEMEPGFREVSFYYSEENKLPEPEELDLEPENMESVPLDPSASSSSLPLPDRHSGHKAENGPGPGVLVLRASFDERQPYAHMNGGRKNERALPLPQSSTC

Question: Which Activity [1] does the source give for `COc1ccc(-c2ccc3c(N4CCOCC4)nc(N4C[C@@H](C)O[C@@H](C)C4)nc3n2)cc1CO` [Ku-0063794] here?
Answer: 92%

Question: What about the inhibition [2] of the same compound?
Answer: Active

Question: And the Activity [3]?
Answer: 71%

Question: And the Activity [4]?
Answer: 105%

Question: And the inhibition [5]?
Answer: Dose-Dependent Effect

Question: What about the Activity [6] of the same compound?
Answer: 101%

Question: And the Activity [7]?
Answer: 104%

Question: And the inhibition [8]?
Answer: Active

Question: And the Activity [9]?
Answer: 96%

Question: What about the Activity [10] of the same compound?
Answer: 104%

Question: And the Activity [11]?
Answer: 117%

Question: And the Activity [12]?
Answer: 100%

Question: And the Activity [13]?
Answer: 104%

Question: And the Activity [14]?
Answer: 90%

Question: And the Activity [15]?
Answer: 89%

Question: What about the Activity [16] of the same compound?
Answer: 72%

Question: And the inhibition [17]?
Answer: Dose-Dependent Effect

— ChEMBL document CHEMBL5678799 (Biochem J, 2009)
